IMP-1 inhibitor: inhibitors of Pseudomonas aeruginosa IMP-1 metallo-beta-lactamase | purified IMP-1, nitrocefin hydrolysis, epi-absorbance fluorescence | inhibition, % at 5.6 µM | 290,000 compounds, 0.45% hits;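 active = inhibition above the mean plus 3 SD of all compounds in the same screening run, cut at about 4.5% in these data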
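Material – recombinant IMP-1 enzyme, purified · Amount – IMP-1 0.2 nM before substrate addition · Medium – HEPES buffer pH 7.1 with ZnSO4 and Brij 35 · Timing – 25 °C, 15 min preincubation, 25 min reaction · Measured by – plate fluorescence quenching by hydrolysis product, ex 480/em 530 nm · Read-out – percent enzyme inhibition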
CHT allo act: allosterically activates the human high affinity choline transporter | Q9GZV3 | AID 488977 | CHT-expressing cells, membrane potential dye, choline EC20; stronger effect = higher value; LV-AA mutant CHT in HEK293 cells | 310,000 compounds, 0.49% hits | B-score at 10 µM;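 active = initial fluorescence not abnormally high and integrated response B-score, plate-corrected, over 3 SD above library mean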
ANO1 activ: activators or potentiators of mouse TMEM16A chloride channel; Q8BHY3; HEK293 TMEM16A/YFP-H148Q/I152L, iodide quench fluorescence; stronger effect = lower value; B-score at 10 µM; 340,000 compounds, 0.3% hits;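 active = fluorescence-ratio B-score plate-corrected deviation score at least 3 library SD below zero, with starting fluorescence score within 5 deviations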;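 note: channel opened by trigger with iodide after compound preincubation; score built on the fluorescence ratio of max minus min over baseline; more negative score means more quench and so TMEM16A activation or potentiation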
Target sequence (Q8BHY3 whole entry, looked up): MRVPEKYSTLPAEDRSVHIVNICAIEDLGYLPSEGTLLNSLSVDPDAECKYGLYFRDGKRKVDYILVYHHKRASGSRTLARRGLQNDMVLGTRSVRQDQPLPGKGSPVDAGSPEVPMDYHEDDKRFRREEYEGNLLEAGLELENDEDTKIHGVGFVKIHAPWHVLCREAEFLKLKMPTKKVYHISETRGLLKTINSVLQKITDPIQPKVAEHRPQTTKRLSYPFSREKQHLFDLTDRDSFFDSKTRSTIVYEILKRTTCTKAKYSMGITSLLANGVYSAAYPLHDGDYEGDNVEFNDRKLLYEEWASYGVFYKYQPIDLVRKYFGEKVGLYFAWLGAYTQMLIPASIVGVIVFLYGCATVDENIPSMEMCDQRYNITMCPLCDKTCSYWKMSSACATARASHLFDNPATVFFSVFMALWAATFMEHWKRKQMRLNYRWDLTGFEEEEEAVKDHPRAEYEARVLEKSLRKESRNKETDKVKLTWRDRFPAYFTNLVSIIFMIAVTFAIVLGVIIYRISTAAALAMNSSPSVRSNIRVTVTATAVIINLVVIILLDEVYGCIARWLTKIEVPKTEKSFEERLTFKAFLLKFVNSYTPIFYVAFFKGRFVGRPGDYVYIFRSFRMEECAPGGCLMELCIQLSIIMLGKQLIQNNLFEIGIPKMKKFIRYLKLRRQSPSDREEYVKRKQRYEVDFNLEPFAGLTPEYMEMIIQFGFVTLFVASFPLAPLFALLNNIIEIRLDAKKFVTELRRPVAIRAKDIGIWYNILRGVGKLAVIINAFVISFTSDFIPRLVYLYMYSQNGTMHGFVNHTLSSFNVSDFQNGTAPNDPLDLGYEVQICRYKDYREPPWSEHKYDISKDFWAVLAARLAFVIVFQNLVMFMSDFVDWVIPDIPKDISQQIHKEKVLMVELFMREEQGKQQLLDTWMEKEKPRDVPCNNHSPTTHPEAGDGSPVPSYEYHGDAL
VIM-2 inh: inhibitors of Pseudomonas aeruginosa VIM-2 metallo-beta-lactamase. purified VIM-2, nitrocefin hydrolysis, epi-absorbance fluorescence. inhibition, % at 5.6 µM. 290,000 compounds, 0.89% hits. AID 1527;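 active = inhibition above the mean of all tested compounds plus 3 SD, cutoff set per screening run, cut at about 7.5% in these data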;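 note: red hydrolysis product quenches plate fluorescence so inhibitors raise well fluorescence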
CHT inh: inhibitors of human choline transporter CHT; Q9GZV3; CHT-expressing cells, membrane potential dye, choline response; stronger effect = lower value; B-score at 10 µM; 310,000 compounds, 0.86% hits; AID 488975;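 active = B-score over 3 SD under the library average, and starting fluorescence ratio not unusually high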;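 note: choline stimulus applied at its EC90 after an EC20 pre-addition; B-score computed on integrated fluorescence ratio after choline addition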
TMEM16A inh: blocks the mouse calcium-activated chloride channel TMEM16A; HEK293 TMEM16A/YFP iodide influx fluorescence, ionomycin; normalized B-score (activity score, 25-100; higher = stronger inhibition) at 10 µM; 310,000 compounds, 1.2% hits;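 active = ratio plate-corrected score three or more library SD toward inhibition, starting fluorescence score within five deviations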;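 note: score derived from kinetic fluorescence span divided by baseline fluorescence per well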
CHT activ conf: confirmation of human choline transporter (CHT) activators; shares compounds with CHT allo act; CHT-expressing cells, membrane potential dye fluorescence (FDSS); % of choline EC20–EC90 response window; HEK293 expressing CHT LV-AA mutant; choline added at its EC20; activation, % at 10 µM; 2,500 compounds, 91% hits;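 active = primary screen active, with duplicate mean activation above negative control mean plus 3 SD, cut at about 11% in these data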
HEK293 MP dye: activity in parental HEK293 cells lacking CHT | membrane potential dye fluorescence (FDSS); measured after EC20 choline addition | ratio readout change at 10 µM, hits read low | shares compounds with CHT allo act | 2,500 compounds, 62% hits;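 active = duplicate-averaged ratio beyond 3 SD from buffer wells, up or down, though filed actives are nearly all decreases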
TMEM16A reconf: re-confirmation of mouse TMEM16A chloride channel inhibitors | HEK293 TMEM16A/YFP-H148Q, iodide quench fluorescence; ionomycin added to raise cell calcium | AID 652189 | inhibition, % at 10 µM | 2,300 compounds, 39% hits | shares compounds with TMEM16A inh;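 active = mean duplicate percent inhibition, scaled so buffer wells are 0 and the reference blocker 100, over three buffer SD above buffer mean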
TMEM16A Ca cntr: counter-screen for TMEM16A inhibitors: effect on calcium mobilization | TMEM16A/YFP HEK293, Fluo4 calcium mobilization | shares compounds with TMEM16A inh | calcium response (% of ionomycin), % at 10 µM | 2,300 compounds, 2% hits;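 active = duplicate-averaged calcium signal over 20% of the ionomycin maximum, relative to buffer baseline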;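 note: each well's signal is peak minus trough fluorescence divided by its pre-addition baseline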
Parental YFP cnt: parental YFP-HEK293 iodide quench counter-screen activity; shares compounds with TMEM16A inh; ionomycin; YFP ratio F(max-min)/F0 at 10 µM; 2,300 tested, under 10 active;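 active = yellow fluorescent protein signal ratio exceeding the buffer control mean by over 5 SD of those controls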;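 note: ratio is mean of duplicate wells from kinetic YFP trace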
ClC-1 rat inh: selectivity of TMEM16A inhibitors: inhibition of rat ClC-1 chloride channel; shares compounds with TMEM16A inh; CHO ClC-1-YFP, iodide influx fluorescence quench; iodide control reads 0, buffer control 100; ratio percent, % at 10 µM; 2,300 tested, under 10 active; AID 652236;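 active = duplicate-mean ratio percent above the mean of iodide-only control wells, which defines zero, plus 5 of their SD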;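 note: higher percent means stronger block of ClC-1 iodide influx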
Large screens that a line does not name were inactive (follow-up assays come after a bar, where shown). Most compounds without a hit are left out; they make up all but 3.4% or so of the library.

O=C(Nc1cccc(S(=O)(=O)NC2=NCCCCC2)c1)C1COc2ccccc2O1 (configuration not stated)	none
NC(N)=N/N=C/c1ccc2cccc(OCc3ccccc3)c2n1	CHT allo act 6.3, TMEM16A inh 25 | CHT activ conf 14 | HEK293 MP dye inactive | TMEM16A reconf inactive | TMEM16A Ca cntr inactive | Parental YFP cnt inactive | ClC-1 rat inh inactive
Clc1ccc(Cc2ccc(SCc3ccccc3)nn2)c(Cl)c1	TMEM16A inh 25 | TMEM16A reconf inactive | TMEM16A Ca cntr inactive | Parental YFP cnt inactive | ClC-1 rat inh inactive
CC(NCCN(C)C)C(=O)C12CC3CC(CC(C3)C1)C2 (configuration not stated)	none
COc1ccc(CNC(=O)c2csc(Cc3ccc(Cl)cc3)n2)cc1	TMEM16A inh 100 | TMEM16A reconf inactive | TMEM16A Ca cntr inactive | Parental YFP cnt inactive | ClC-1 rat inh inactive
Cn1c(SCC(=O)Nc2ccc3c(c2)n(C)c(=O)n3C)nnc1-c1ccncc1	none | TMEM16A reconf inactive | TMEM16A Ca cntr inactive | Parental YFP cnt inactive | ClC-1 rat inh inactive
O=C(Nc1ccc(Cl)cc1)c1csc(Cc2ccccc2)n1	TMEM16A inh 25 | TMEM16A reconf 30% | TMEM16A Ca cntr inactive | Parental YFP cnt inactive | ClC-1 rat inh inactive
COc1ccccc1C(C)NC(=O)CCNC(=O)c1ccc(Cl)cc1 (configuration not stated)	none (no result: IMP-1 inhibitor, CHT allo act, VIM-2 inh, CHT inh, TMEM16A inh)
COCCCNc1nc2ccccc2nc1NS(=O)(=O)c1cc(Cl)ccc1Cl	TMEM16A inh 25 | TMEM16A reconf 16% | TMEM16A Ca cntr inactive | Parental YFP cnt inactive | ClC-1 rat inh inactive
CCN(CC)S(=O)(=O)c1cc(NC(=O)COC(=O)CCC(=O)c2cccs2)ccc1C	TMEM16A inh 25 | TMEM16A reconf 24% | TMEM16A Ca cntr inactive | Parental YFP cnt inactive | ClC-1 rat inh inactive
CCc1ccc(CN(C)C(=O)c2cc(COc3cccc4cnccc34)on2)cc1	TMEM16A inh 100 | TMEM16A reconf 22% | TMEM16A Ca cntr inactive | Parental YFP cnt inactive | ClC-1 rat inh inactive
CC(C)c1ccc(OCC(=O)Nc2ccncc2)cc1	TMEM16A inh 25 | TMEM16A reconf inactive | TMEM16A Ca cntr inactive | Parental YFP cnt inactive | ClC-1 rat inh inactive
Cc1ccc(NS(=O)(=O)c2c(C)[nH]c(C)c2C(=O)N2CCCCC2)cc1F	none
O=C(Nc1nnc(C(F)(F)F)s1)c1ccc(Br)s1	TMEM16A inh 100 | TMEM16A reconf 26% | TMEM16A Ca cntr inactive | Parental YFP cnt inactive | ClC-1 rat inh inactive
CCOC(=O)N1CCN(C(=O)CSCC(=O)Nc2nc(-c3ccc(-c4ccccc4)cc3)cs2)CC1	TMEM16A inh 100 | TMEM16A reconf 24% | TMEM16A Ca cntr inactive | Parental YFP cnt inactive | ClC-1 rat inh inactive
CN(CC(=O)Nc1ccccc1Cl)CC(=O)N(C)c1c(N)n(Cc2ccccc2)c(=O)[nH]c1=O	none (no result: IMP-1 inhibitor, CHT allo act, VIM-2 inh, CHT inh, TMEM16A inh)
CSc1cccc(NC(=O)/C=C/c2ccc(Cl)cc2)c1	TMEM16A inh 100 | TMEM16A reconf 62% | TMEM16A Ca cntr inactive | Parental YFP cnt inactive | ClC-1 rat inh inactive
COc1ccccc1-n1c(=O)oc2ccc(Cl)cc2c1=O	CHT inh -8.5, TMEM16A inh 25 | TMEM16A reconf 22% | TMEM16A Ca cntr inactive | Parental YFP cnt inactive | ClC-1 rat inh inactive
COc1cc2c(C(=O)N3CCN(c4ccccc4)CC3)c(C)oc2cc1Br	none | TMEM16A reconf inactive | TMEM16A Ca cntr inactive | Parental YFP cnt inactive | ClC-1 rat inh inactive
O=C1c2ccccc2C(=O)N1CCCCSc1nc2ccccc2o1	TMEM16A inh 25 | TMEM16A reconf 20% | TMEM16A Ca cntr inactive | Parental YFP cnt inactive | ClC-1 rat inh inactive
O=C(CN1C(=O)/C(=C/c2ccccc2)SC1=S)NC1CCS(=O)(=O)C1 (configuration not stated)	none
CSc1nnc(-c2cc(Br)ccc2N=Cc2c(C)[nH]n(-c3ccccc3)c2=O)c(=O)[nH]1	none
Cc1sc2ncnc(N3CCN(S(=O)(=O)c4ccc(Br)cc4)CC3)c2c1C	TMEM16A inh 25 | TMEM16A reconf 30% | TMEM16A Ca cntr inactive | Parental YFP cnt inactive | ClC-1 rat inh inactive
CC(OC(=O)Cc1c[nH]c2ccccc12)C(=O)Nc1ccc(S(N)(=O)=O)cc1 (configuration not stated)	none (no result: IMP-1 inhibitor, VIM-2 inh)
CC(C)(C)c1ccc(NC(=O)CSc2n[nH]c(=O)n2C2CC2)cc1	none (no result: IMP-1 inhibitor, CHT allo act, VIM-2 inh, CHT inh, TMEM16A inh)
Cc1cccc(C)c1NC(=O)C1CCCN1C(=O)Nc1cccc(F)c1 (configuration not stated)	none
CCCN(CC(=O)Nc1ccccc1OC)C(=O)c1ccc(S(=O)(=O)Nc2ccccc2OC)cc1	none (no result: IMP-1 inhibitor, CHT allo act, VIM-2 inh, CHT inh, TMEM16A inh)
O=C(CCCCCn1c(=O)[nH]c2ccsc2c1=O)NCc1ccc2c(c1)OCO2	TMEM16A inh 25 | TMEM16A reconf inactive | TMEM16A Ca cntr inactive | Parental YFP cnt inactive | ClC-1 rat inh inactive
Cc1[nH][nH]c(=O)c1N=Nc1ccc(S(N)(=O)=O)cc1	none (no result: IMP-1 inhibitor, VIM-2 inh)
CCCCC(CC)CO (configuration not stated)	none (no result: IMP-1 inhibitor, CHT allo act, VIM-2 inh, CHT inh, TMEM16A inh)
COc1ccc(S(=O)(=O)N2CCN(C(=O)Cc3ccsc3)CC2)cc1	none (no result: IMP-1 inhibitor, CHT allo act, VIM-2 inh, CHT inh, TMEM16A inh)
OC1COCOC1C(O)C1OCOCC1O (configuration not stated)	none (no result: IMP-1 inhibitor, CHT allo act, VIM-2 inh, CHT inh, TMEM16A inh)

Assay outcomes (PubChem)
